≈ marks a conversion by molar mass, not a printed value.

Assay [1] deals with Staphylococcus aureus. The assay is described as follows: Antibacterial activity against Staphylococcus aureus ATCC 6538 after 24 hrs by broth dilution assay. The class given is functional.
Assay [2] concerns Staphylococcus epidermidis. Put plainly: Antibacterial activity against Staphylococcus epidermidis ATCC 14990 after 24 hrs by broth dilution assay. The class given is functional. Put shortly: (§1)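 Microdilution in nutrient broth at 37 °C, about (1-5) × 10^5 cfu/mL inoculum, compounds in DMSO (≤1% v/v, matched DMSO controls), in triplicate. Growth followed by OD550. Wells without visible growth after 24 h on a rotary shaker were subcultured in duplicate onto nutrient agar and colonies counted after overnight incubation. MIC is the lowest concentration inhibiting growth at 24 h.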

The test system of assay [3] is Bacillus subtilis. The assay is described as follows: Antibacterial activity against Bacillus subtilis ATCC 6051 after 24 hrs by broth dilution assay. The class given is functional.
In assay [4] the test system is Bacillus cereus. Put plainly: Antibacterial activity against Bacillus cereus ATCC 21772 after 24 hrs by broth dilution assay. The class given is functional.
The test system of assay [5] is Enterococcus faecalis. Put plainly: Antibacterial activity against Enterococcus faecalis ATCC 29212 after 24 hrs by broth dilution assay. As to conditions: ATCC 29212, 24 h; call rule not given here. The class given is functional. Put shortly: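 Microdilution in brain heart infusion broth, shaken at 37 °C, about (1-5) × 10^5 cfu/mL start, DMSO ≤1% v/v with matched controls, in triplicate. OD550 read. Clear wells at 24 h were subcultured in duplicate onto brain heart infusion agar and counted after overnight incubation. MIC is the lowest concentration giving growth inhibition.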

The test system of assay [6] is Mycolicibacterium smegmatis. The assay is described as follows: Antibacterial activity against Mycobacterium smegmatis ATCC 19420 after 48 hrs by broth dilution assay. The class given is functional. Conditions: ATCC 19420, 48 h. Summed up:
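Brain heart infusion broth with 0.06% Tween 80, 37 °C on a rotary shaker, inoculum about (1-5) × 10^5 cfu/mL, DMSO ≤1% v/v with matched controls, in triplicate. OD550 monitored.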

Assay [7] deals with Escherichia coli. Put plainly: Antibacterial activity against Escherichia coli ATCC 9637 after 24 hrs by broth dilution assay. The class given is functional. Conditions: ATCC 9637, 24 h. Put shortly: as §1
In assay [8] the test system is Proteus mirabilis. Put plainly: Antibacterial activity against Proteus mirabilis CECT 170 after 24 hrs by broth dilution assay. The class given is functional. As to conditions: CECT 170, 24 h. Put shortly:
as §1

The test system of assay [9] is Pseudomonas aeruginosa. The assay is described as follows: Antibacterial activity against Pseudomonas aeruginosa AK958 after 24 hrs by broth dilution assay. The class given is functional. As to conditions: AK958, 24 h. Put shortly:
as §1

The test system of assay [10] is Salmonella. The assay is described as follows: Antibacterial activity against Salmonella CECT 4569 after 24 hrs by broth dilution assay. The class given is functional. As to conditions: CECT 4569, 24 h. Summed up:
as §1

Assay [11] has as its system HeLa. Put plainly: Cytotoxicity against human HeLa cells at lag phase of growth after 48 hrs by MTT assay. The class given is functional, cell-based. Summed up:
(§2)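 Monolayers grown in DMEM with 5% fetal calf serum and penicillin-streptomycin at 37 °C, 5% CO2. 2×10^4 cells/well in lag or log phase were exposed for 48 h to a concentration series of compounds predissolved in DMSO. MTT formazan was dissolved in DMSO and read at 550 nm. IC50 taken from the curve; three independent experiments.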

Assay [12] has as its system HeLa. Put plainly: Cytotoxicity against human HeLa cells at exponential phase of growth after 48 hrs by MTT assay. The class given is functional, cell-based. Summed up:
as §2

The subject of assay [13] is HEp-2. The assay is described as follows: Cytotoxicity against human Hep2 cells at lag phase of growth after 48 hrs by MTT assay. The class given is functional, cell-based. Summed up: as §2
The test system of assay [14] is HEp-2. The assay is described as follows: Cytotoxicity against human Hep2 cells at exponential phase of growth after 48 hrs by MTT assay. The class given is functional, cell-based. Put shortly:
as §2

Assay [15] has as its system A549. Put plainly: Cytotoxicity against human A549 cells at exponential phase of growth after 48 hrs by MTT assay. The class given is functional, cell-based. Summed up: as §2
In assay [16] the test system is MCF7. Put plainly: Cytotoxicity against human MCF7 cells at lag phase of growth after 48 hrs by MTT assay. The class given is functional, cell-based. Summed up:
as §2

The subject of assay [17] is MCF7. The assay is described as follows: Cytotoxicity against human […] cells at exponential phase of growth after 48 hrs by MTT assay. The class given is functional, cell-based. Put shortly: as §2
The subject of assay [18] is Vero. Put plainly: Cytotoxicity against african green monkey Vero cells at lag phase of growth after 48 hrs by MTT assay. The class given is cell-based, Chlorocebus sabaeus. Put shortly:
as §2

For assay [19], the system named is Vero. The assay is described as follows: Cytotoxicity against african green monkey Vero cells at exponential phase of growth after 48 hrs by MTT assay. The class given is cell-based, Chlorocebus sabaeus. Put shortly:
as §2

Assay [20] has as its system Candida albicans. The assay is described as follows: Antibacterial activity against Candida albicans CECT 1039 after 24 hrs by broth dilution assay.
The subject of assay [21] is A549. The assay is described as follows: Cytotoxicity against human A549 cells at lag phase of growth after 48 hrs by MTT assay. The class given is functional, cell-based. Put shortly: as §2
The mark [22] stands for this setting: Homo sapiens, HeLa, 48 h, read-out: IC50.
The mark [23] stands for this setting: Homo sapiens, HEp-2, 48 h, read-out: IC50.
[24] abbreviates: Chlorocebus sabaeus, Vero, 48 h, read-out: IC50.
[25] abbreviates: Homo sapiens, A549, 48 h, read-out: IC50.
The mark [26] stands for this setting: Homo sapiens, MCF7, 48 h, read-out: IC50.

As for `COC(=O)C1=C(/C=C(\C(=O)OC)C(C)C)[C@@H]2C[C@H]3C(C)(C)CCC[C@]13C(=O)O2`, the MIC in assay [1], in [2], in assay [3], in [5], in [6] and in assay [7] was over 40 µg/mL in each case. Besides, the MIC in [8], in [9], in assay [10] and in [20] was over 40 µg/mL throughout. The molecule also displayed an MI50 in assay [4] of over 40 µg/mL. Further, the IC50 entry in assay [11] (hela), in assay [12] (hela), in [13] (hep-2), in assay [14] (hep-2), in [15] (a549) and in assay [16] (mcf7) was “Not Active” throughout. In addition, the IC50 entry in assay [17] (mcf7), in [18] (vero) and in [19] (vero) was “Not Active” each time.
Take `COc1c2c(c(O)c3c1[C@@H](C)CO3)[C@@]13CCCC(C)(C)[C@@H]1C[C@@H]2OC3=O`: the MIC in assay [1], in assay [2], in [3], in assay [5], in assay [6] and in [7] was over 40 µg/mL in each case. Also, the MIC in [8], in assay [9], in [10] and in [20] was over 40 µg/mL in each case. For the same molecule, the MI50 in assay [4] is over 40 µg/mL. In addition, the IC50 entry in [11] (hela), in assay [12] (hela), in assay [13] (hep-2), in assay [14] (hep-2), in assay [15] (a549) and in assay [16] (mcf7) was “Not Active” in each case. For the same molecule, the IC50 entry in assay [17] (mcf7), in assay [18] (vero) and in assay [19] (vero) was “Not Active” in each case.
As for `COc1c(C(C)C)cc2c(c1OC)[C@@]13CCCC(C)(C)[C@@H]1[C@H](OC3=O)[C@@H]2OCc1ccccc1`, the MIC in assay [1], in [2], in assay [3], in assay [5], in assay [6] and in assay [7] was over 40 µg/mL throughout. Further, the MIC in assay [8], in [9], in assay [10] and in assay [20] was over 40 µg/mL each time. This molecule also returned an MI50 in assay [4] of over 40 µg/mL. For the same molecule, the IC50 entry in [11] (hela), in assay [12] (hela), in assay [13] (hep-2), in assay [14] (hep-2), in assay [21] (a549) and in assay [15] (a549) was “Not Active” in each case. The IC50 result in assay [16] (mcf7), in [17] (mcf7), in [18] (vero) and in assay [19] (vero) was “Not Active” throughout.
Regarding `CC(C)c1cc2c(c(O)c1O)[C@@]1(C(=O)O)CCCC(C)(C)[C@@H]1C[C@H]2Sc1ccccc1`, the IC50 in assay [11] (setting [22]) stood at 4.8 µM; in assay [12] (setting [22]), 11.1 µM; in assay [13] (setting [23]), 15.2 µM; in assay [14] (setting [23]) it was 18.9 µM; in assay [18] (setting [24]) it was 6.1 µM; in assay [19] (setting [24]), 21.1 µM.
For `CO/N=C(\C(=O)N[C@@H]1C(=O)N2C(C(=O)O)=C(COC(C)=O)CS[C@H]12)c1csc(N)n1` [CEFOTAXIME], the MIC in [1] (Staphylococcus aureus, ATCC 6538, 24 h, read-out: MIC) was 1.25 µg/mL (≈ 2.74 µM); in assay [2] (Staphylococcus epidermidis, ATCC 14990, 24 h, read-out: MIC), 2.5 µg/mL (≈ 5.49 µM); in [3] (Bacillus subtilis, ATCC 6051, 24 h, read-out: MIC) it was 8 µg/mL (≈ 17.6 µM); in assay [4] (Bacillus cereus, ATCC 21772, 24 h), 10 µg/mL (≈ 22 µM); in assay [5], over 40 µg/mL; in assay [6], over 40 µg/mL. Moreover, the MIC in assay [7], in assay [8], in assay [9] and in assay [10] was over 40 µg/mL in each case.
On to `Sc1ncnc2nc[nH]c12` [MERCAPTOPURINE ANHYDROUS], for which the IC50 in [11] (setting [22]) amounted to 2.9 µM; in [12] (setting [22]), 4.1 µM; in assay [13] (setting [23]) it was 431 µM; in assay [14] (setting [23]) it was 318 µM; in assay [21] (setting [25]), 47 µM; in assay [15] (setting [25]) it was 49.3 µM. For the same molecule, the IC50 in assay [16] (setting [26]) is 1.4 µM; in [17] (setting [26]) it was 5.8 µM; in assay [18] (setting [24]) it was 67.5 µM; in assay [19] (setting [24]) it was 119 µM.
Regarding `CC(C)C1=CC2=C(C(=O)C1=O)[C@@]13CCCC(C)(C)[C@@H]1[C@@H](O)[C@@H]2OC3=O` [ISOROSMAQUINONE], the IC50 is 25 µM in assay [11] (setting [22]); 30.8 µM in assay [12] (setting [22]); 39.5 µM in assay [13] (setting [23]); 39.2 µM in assay [14] (setting [23]); over 60 µM in assay [18] (setting [24]); over 60 µM in [19] (setting [24]).
For `CC(=O)OC[C@H](C)C1=C(OC(C)=O)C(O)C2=C(C1=O)[C@@H]1C[C@H]3C(C)(C)CCC[C@]23C(=O)O1` (stereo partly specified), the MIC in assay [1], in assay [2], in assay [3], in assay [5], in [6] and in assay [7] was over 40 µg/mL in each case. In addition, the MIC in [8], in assay [9], in [10] and in assay [20] was over 40 µg/mL throughout. Besides, the MI50 in assay [4] was over 40 µg/mL. Further, the IC50 in assay [11] (setting [22]) was 33.8 µM; in assay [12] (setting [22]), 40.5 µM; in assay [13] (setting [23]) it was over 45 µM; in assay [14] (setting [23]) it was over 45 µM; in [16] (setting [26]), over 45 µM; in [17] (setting [26]), over 45 µM. For the same molecule, the IC50 in assay [18] (setting [24]) and in assay [19] (setting [24]) was over 45 µM in each case.
As to `CC(C)C1=CC2=C(C(=O)C1=O)[C@@]13CCCC(C)(C)[C@@H]1C[C@@H]2OC3=O`, the MIC in assay [1], in assay [2], in assay [3], in assay [5], in [6] and in assay [7] was over 40 µg/mL throughout. The MIC in assay [8], in [9], in assay [10] and in assay [20] was over 40 µg/mL each time. Further, in assay [4], the MI50 is over 40 µg/mL. Besides, the half-inhibitory concentration (IC50) in assay [11] (setting [22]) is over 60 µM; in [12] (setting [22]) it was 40.2 µM; in [13] (setting [23]) it was over 60 µM; in [14] (setting [23]), over 60 µM.
For `Cc1coc2c1C(=O)C1=C(C2=O)[C@@]23CCCC(C)(C)[C@@H]2C[C@@H]1OC3=O`, the MIC in [1], in assay [2], in assay [3], in [5], in assay [6] and in assay [7] was over 40 µg/mL in each case. The MIC in [8], in [9], in [10] and in assay [20] was over 40 µg/mL each time. The molecule further gave an MI50 in [4] of over 40 µg/mL. For the same molecule, the IC50 is over 58.8 µM in assay [11] (setting [22]); over 58.8 µM in [12] (setting [22]); 48.8 µM in [21] (setting [25]); over 58.8 µM in [15] (setting [25]); over 58.8 µM in [16] (setting [26]); over 58.8 µM in assay [17] (setting [26]). Besides, the IC50 in assay [18] (setting [24]) and in assay [19] (setting [24]) was over 58.8 µM in each case.

Values taken from ChEMBL document CHEMBL1154249, “Semisynthesis and biological evaluation of abietane-type diterpenes. Revision of the structure of rosmaquinone” (J Nat Prod, 2009).
